Laboratory results published in the RNAGym collection of RNA variant scans (doi:10.1101/gad.245936.114).
This sample holds only a part of the variants without activity.

B1: tRNA (parent)
chain: CUCUCGGUAGCCAAGUUGGUUUAAGGCGCAAGACUUUAAUUUAUCACUACGAAAUCUUGAGAUCGGGCGUUCGACUCGCCCCCGGGAGAUUUUUUCCUCGAGCAA

Variants of: B1
Assay: nonsense suppression (GFP-seq) (ratio to wild type); higher = more function; SUP4oc tRNA, yeast GFP reporter sort-seq
Method in brief: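 Yeast were grown in raffinose/galactose medium with 80 mg/L adenine, each strain bearing a genome-integrated ochre-suppressor tRNA variant from a ~3% random-mutation library, a galactose-driven GFP ochre reporter, and RFP. After sorting into GFP/RFP bins, every bin was sequenced on an Illumina platform at phred ≥30. The GFPSEQ value, a measure of nonsense suppression, is the weighted bin median GFP/RFP relative to the unmutated parent tRNA, using each variant's estimated cell share per bin as the weight. Only variants with ≥100 reads and ≥30 cells were included.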

CUCUCGGUAGCCAAGUUGGUUUAAGGCGCAAGACUUUAAUUUAUCACUACGAAAUCUUAAGAUCGGGCGUUCGACUCGCCCCCCGGAGAUUUUUUCCUCGAGCAA and CUCUCGGUAGCCAAGUUGGUUUAAGGCGCAAGAUUUUAAUUUAUCACUACGAAAUCUUUAGAUCGGGCGUUCGACUCGCCCCCGGGAGAUUUUUUCCUCGAGCAA cannot be ordered by nonsense suppression: at most 0.026 for the first, at most 0.026 for the second.

Going from CUCUCGGUAGUCAAGUUGGUUUAAGGCGCAAGACUUUAAUUUAUCACUACGAAAUCUUGAGAUCGGGCGUUCGAAUCGCCCCCGGGAGAUUUUUUCCUCGAGCAA to CUCUCGGUAGCCAAGUUGGUUUAAGGCGCAAGACUUUAAUUUAUCACUACGAAAUCUUGAGAUCGGACGUUCGACUCGCCCCCGGGAGAUUUUUUCCUCGAGCAA, the nonsense suppression rises from 0.168 to 0.188.

CUCUCGGUAGGCUAGUUGGUUUAAGGCGCAAGACUUUAAUUUAUCACUACGAAAUCUUGAGCUCGGGCGUUCGACUCGCCCCCGGGAGAUUUUUUCCUCGAGCAA and CUCUCGGUAGCCAAGUUGGUUUAAGGCGCAAGAAUUUAAUUUAUCACUACGAAAUCUUGAGAUCGGGCGUUCGACUCGCCCCCGGGGGAUUUUUUCCUCGAGCAA cannot be ordered by nonsense suppression: at most 0.026 for the first, at most 0.026 for the second.

Going from CUCUCGGUAGCCAGGUUGGUUUAAGGCGCGAGACUUUAAUUUAUCACUACGAAAUCUUGAGAUCGGGCGUUCGACUCGCCCCCGGGAGAUUUUUUCCUCGAGCAA to CUCUCGGUAGCCAAGUUGGUUUAAGGCGCAAGACUUUAAUUUAUCACUACGAAAUCUUGAUACCGGGCGUUCGACUCGCCCCCGGGAGAUUUUUUCCUCGAGCAA, the nonsense suppression rises from 0.03 to 0.808.

First: CUCUCGGUAGCCAAGUAGGUUUAAGGCGCAAGAUUUUAAUUUAUCACUACGAAAUCUUGAGAUCGGGCGUUCGUCUCGCCCCCGGGAGAUUUUUUCCUCGAGCAA
Second: CUCCCGGUAGCCAAGUUGGUUUAAGGCGCAAGACUUUAAUUUAUCACUACGAAAUCUUGAGAUCGGGCGUUCGACUCUCCCCCGGGAGAUUUUUUCCUCGAGCAA
The nonsense suppression of the first is lower: at most 0.026 for the first, 1.12 for the second.

First: CUCUCGGUAGCCAAGUUGGUUUAAGGUGCAAGACUUUAAUUUAUCACUACGAAAUCUUGAGAUCGGGCGUUCGAAUCGCCCCCGGGAGAUUUUUUCCUCGAGCAA
Second: CCCUCGGUAGCCAAGUUGGUUUAAGGCGCAAGACUUUAAUUUAUCACUACGAAAACUUGAGAUCGGGCGUUCGACUCGCCCCCGGGAGAUUUUUUCCUCGAGCAA
The nonsense suppression of the first is higher: 0.641 for the first, at most 0.026 for the second.

First: CUCUCUGUAGCCAAGUUGGUUUAAGGCGCAAGACUUUAAUUUAUCACUACGAAAUCAUGAGAUCGGGCGUUCGACUCGCCCCCGGGAGAUUUUUUCCUCGAGCAA
Second: CUCUCAGUAGCCGAGUUGGGUUAAGGCGCAAGAAUUUAAUUUAUCACUACGAAAUCUUGAGAUCGGGCGUUCAACUCGCCCCCGGGAGAUUUUUUCCUCGAGCAA
The nonsense suppression of the first is lower: at most 0.026 for the first, 0.0802 for the second.

Going from CUCUCGGUAGCCAAGUUGGUUUAAGGCGCAAGACUUUAAUUUAUCACUACGAAAUCAUGCGAUCGGGCGUUCGACUCGCCCCCGGGAGAUUUUUUCCUCGAGCAA to CUCUCGGUAGCCAAGUUGGUUUACGGCGCAAGACUUUAAUUUAUCACUACGAAAUCUUGAGAUCGGGCGUUCGACUCGCCCCCGGGUGAUUUUUUCCUCGAGCAA, the nonsense suppression falls from 0.0859 to 0.0833.

Going from CUUUCGGUAGCCAAGUAGGUUUAAGGCGCAAGACUUUAAUUUAUCACUACGAAAUCUUGAGAUCGGGCGUUCGACUCGCCCCCGGGAGAUUUUUUCCUCGAGCAA to CUCUCGGUAGCCAAGUUGGUUUAAGGCGCAAGGCUUUAAUUUAUCACUACGAAAUCUUGAGAUCGGGCGUUCGACUCGCUCCCGGGAGAUUUUUUCCUCGAGCAA, the nonsense suppression falls from 0.194 to 0.0422.

Compared with CUCUCGGUAGCCAAGUUGGUUUAAGGCGCAAGACUUUAAUUUAUCACUACGAAAUUUUGAGAUCGGGCGUUCGACUCGCCCCCGGGAGAUUUUUUCCUCGAGCAA, CUCUCGGUAGCCAAGUUGGUUUAAGGCGAAAGACUUUAAUUUAUCACUACGAAAUCAUGAGAUCGGGCGUUCAACUCGCCCCCGGGAGAUUUUUUCCUCGAGCAA is lower in nonsense suppression: 0.15 for the first, at most 0.026 for the second.

Going from CUCUCGGUGGCCAACUUGGUUUAAGGCGCAAGACUUUAAUUUAUCACUACGAAAUCUUGAGAUCGGGCGUUCGACUCGCCCCCGGGAGAUUUUUUCCUCGAGCAA to CUCUCGGUAGCUAAGUUGGUUUCAGGCGCAAGACUUUAAUUUAUCACUACGAAAUCUUGAGAUCGGGCGCUCGACUCGCCCCCGGGAGAUUUUUUCCUCGAGCAA, the nonsense suppression falls from 0.173 to at most 0.026.

Going from CUCUCGGUAGCCGAGUUGGUGUAAGGCGCAAGACUUUAAUUUAUCACUACGAAAUCUUGAGAUCGGGCGUUCGACUCGCCCCCGGGAGAUUUUUUCCUCGAGCAA to CUCUCGGUAGCCCAGUUGGUUUAAGGCGCAAGACUUUAAUUUAUCACUACGAAAUCUUGAGAUCGGGCGUUCGACUUGCCCCCGGGAGAUUUUUUCCUCGAGCAA, the nonsense suppression rises from 0.026 to 0.0493.

Going from CUCUCAGUAGCCAAGUUGGUUUAGGGCGCAAGACUUUAAUUUAUCACUACGAAAUCUUGAGAUCGGGCGUUCGACUCGCCCCCGGGAGAUUUUUUCCUCGAGCAA to CUCUCGGUAGCCAAGUUGGUUUAAGGCGCAAGACUUUAAUUUAUCACUACGAAAUCUUGAGAUCGGGCGUUCGACUCGCCCCCAGGGGAUUUUUUCCUCGAGCAA, the nonsense suppression rises from 0.0293 to 0.157.

CUCUCGGUAGCCAAGUUGGUUUAAGGGGCAAGACUUUAAUUUAUCACUACGAAAUCUUGAGAUCGGGCGUGCGACUCGCCCCCGGGAGAUUUUUUCCUCGAGCAA and CUCUCGGUACCCAAGUUGGUUUAAGGCGCAAGACAUUAAUUUAUCACUACGAAAUCUUGAGAUCGCGCGUUCGACUCGCCCCCGUGAGAUUUUUUCCUCGAGCAA cannot be ordered by nonsense suppression: at most 0.026 for the first, at most 0.026 for the second.

CUCUCGGUAACCAAGUUGGUUUAAGGUGCAAGACUUUAAUUUAUCACUACGAAAUCUUGAGAUCGGGCGUUCGACUCGCCCCCGGGAGAUUUUUUCCUCGAGCAA and CUCUCGGUAGCCCAGUUGGUUUAAGGCGCACGACUUUAAUUUAUCACUACGAAAUCUUGAGAUCGGGCGUUCGACACGCCCCCGGGAGAUUUUUUCCUCGAGCAA cannot be ordered by nonsense suppression: at most 0.026 for the first, at most 0.026 for the second.

Compared with CUCUCGGUAGCCAGGUUGGUUUAAGGCGCAAGACUUUAAUUUAUCACUACGAAAUCUUGAGAUCGGGCGUUCGACUCGCCCCCGGUAGAUUUUUUCCUCGAGCAA, CUCUUGGUAGCCAAGUUGGUUUAAGGCGCAAGACUUUAAUUUAUCACUACGAAAUCUUGCGAUCGGGCGUUCGACUCGCCCCCGGGAGAUUUUUUCCUCGAGCAA is higher in nonsense suppression: at most 0.026 for the first, 0.0867 for the second.

Going from CGCUCGGUAGCCAAGUUGGUUUGAGGCGCAAGACUUUAAUUUAUCACUACGAAAUCUUGAGAUCGAGCGUUCGACUCGCCCCCGGGAGAUUUUUUCCUCGAGCAA to CUCUCGGUAGCCAAGUUGGUUUAAGGCGCAAGACUUUAAUUUAUCACUACGAAAUCUUGAAAUCGGGCGUUCGACUCGUCCCCGGGAGAUUUUUUCCUCGAGCAA, the nonsense suppression rises from at most 0.026 to 0.209.

Going from CUCUCGGUAGCCAUGUUGGUUUAAGGCGCAAGACUUUAAUUUAUCACUACGAAAUCUUGAGAACGGGCGUUCGACUCGCCCCCGGGAGAUUUUUUCCUCGAGCAA to CUCUCGGUAGCCAAGUUGGUUUAAGGCGCAAGACUUUAAUUUAUCACUACGAAAUCUUGAAAUCGGGCGUUCGACUCGCCCCAGGGAGAUUUUUUCCUCGAGCAA, the nonsense suppression falls from 0.0439 to 0.0363.

Compared with CUUUCGGUAGCCAAGUUGGUUUAAGCCACAAGACUUUAAUUUAUCACUACGAAAUCUUGAGAUCGGGCGUUCGACUCGCCCCCGGGAGAUUUUUUCCUCGAGCAA, CUCUCGGUAGCCAAGUUGGUUUACGGCGCAAGACUUUAAUUUAUCACUACGAAAUCUUGAGAUCGGGCGUUCGACUCGCCCCCGGGAGCUUUUUUCCUCGAGCAA is higher in nonsense suppression: at most 0.026 for the first, 0.0925 for the second.

Going from CUCUCGGUAGCCAAGUUGGUUUAAGGCGCGAGACUUUAAUUUAUCACUACGAAUUCUUGAGAUCGGGCGUUCGACUCGCCCCCGGGAGAUUUUUUCCUCGAGCAA to CUCUCGGUAGCCAAGUUGGUAUAAGGCGCAAGACUUUAAUUUAUCACUACGAAUUCUUGAGAUCGGGCGUUCGACCCGCCCCCGGGAGAUUUUUUCCUCGAGCAA, the nonsense suppression falls from 1.2 to 0.751.

Compared with CUCUCGGUAGCCAAGUUGGUUUAAGGCGCAUGACUUUAAUUUAUCACUACGAAAUCUUGAGAUCGGGCGAUCGACUCGCCCCCGGGAGAUUUUUUCCUCGAGCAA, CUCUCGGUAGCCAAGUUGGUGUAAGGCGCAAGACUUUAAUUUAUCACUACGAAAUCUUGUGAUCGGGCGUUCGACUCGCCCCCGGGAGAUUUUUUCCUCGAGCAA is higher in nonsense suppression: at most 0.026 for the first, 0.96 for the second.

AUCUCGGUAGCCAAGUUGGUUUAAGGCGCAAGACUUUAAUUUAUCACUACGAAAUCUUGAGAUCGGGCGUUCGACUCGCUCCCGGGAGAUUUUUUCCUCGAGCAA showed a nonsense suppression of 0.0314.
